Here are results for 3 molecules from ChEMBL document CHEMBL1177766, “2-Substituted N-aryl piperazines as novel triple reuptake inhibitors for the treatment of depression” (Bioorg Med Chem Lett, 2010).

By microsomal CLint is commonly meant the capacity of the preparation to metabolise the compound, expressed as a volume cleared per time.

The data set in a line: Clearance in human liver microsomes assessed per mg of protein by LC/MS analysis. The class given is ADME, Microsome. Summed up: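 Human liver microsomes at 0.5 mg/mL protein. Reaction started with NADPH, run at 37 °C without shaking. Aliquots taken at 0.1, 10, 20 and 30 min for LC/MS analysis. Clearance expressed in µL/min/mg.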
As for `c1ccc(CC2CNCCN2c2ccc3[nH]ccc3c2)cc1` (stereo not drawn), the microsomal CLint was found to be 43.3 µL/min/mg.

As for `c1ccc(CC2CNCCN2c2ccc3[nH]ncc3c2)cc1` (stereo not drawn), the intrinsic metabolic clearance (microsomal CLint) amounted to 3.8 µL/min/mg. Compared with the last molecule, the microsomal CLint is about 11-fold lower.

In the case of `Fc1cc(N2CCNCC2Cc2ccccc2)cc2cc[nH]c12` (stereo not drawn), the microsomal CLint is 16.8 µL/min/mg.
